Test results reported in ChEMBL document CHEMBL1649139, “A novel gene, erm(41), confers inducible macrolide resistance to clinical isolates of Mycobacterium abscessus but is absent from Mycobacterium chelonae” (2009).
Converted amounts (≈) assume the structure as drawn.

Assays:
Assay type in all cases: functional
[1] = test system: Mycobacteroides abscessus; assay: Antimicrobial activity against Mycobacterium abscessus isolate MC879-2 at day 14 preincubated with 0.1 ug/ml erythromycin for 3 days by broth microdilution method
[2] = test system: Mycobacteroides abscessus; assay: Antimicrobial activity against Mycobacterium abscessus isolate MC1448 at day 14 preincubated with 0.1 ug/ml erythromycin for 3 days by broth microdilution method
Method in brief: (§1)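 Clarithromycin MIC by CLSI-conforming broth microdilution. Before testing, cultures were preincubated for 3 days, either in medium alone or in clarithromycin or erythromycin (tested range 0.01–1 μg/ml). Preincubation ran for at least two generations, judged by turbidity increase. Plates were read on day 3 and on extended incubation at days 5 to 14.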

[3] = test system: Mycobacteroides abscessus; assay: Antimicrobial activity against Mycobacterium abscessus isolate MC879 on day 14 by broth microdilution method; details: isolate MC879, 336 h
[4] = test system: Mycolicibacterium smegmatis; assay: Antimicrobial activity against Mycobacterium smegmatis transformed with erm allele Mycobacterium abscessus isolate MC720 by broth microdilution method
[5] = test system: Mycolicibacterium smegmatis; assay: Antimicrobial activity against Mycobacterium smegmatis transformed with erm allele Mycobacterium abscessus isolate MC879-2 preincubated with 2 ug/ml erythromycin for 20 to 24 hrs by broth microdilution method
[6] = test system: Mycolicibacterium smegmatis; assay: Antimicrobial activity against Mycobacterium smegmatis transformed with erm allele Mycobacterium abscessus isolate MC1028 preincubated with 2 ug/ml erythromycin for 20 to 24 hrs by broth microdilution method
[7] = test system: Mycobacteroides abscessus; assay: Antimicrobial activity against Mycobacterium abscessus isolate MC879 at day 7 by broth microdilution method; details: isolate MC879, 168 h
Method in brief: (§2)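 Clarithromycin MIC by broth microdilution following CLSI guidelines. Organisms were preincubated […], for 3 days before the assay. This allowed at least two generations, judged by the rise in turbidity. The MIC was read at the stated day, with incubation extended from day 3 to as long as 14 days.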

[8] = test system: Mycobacteroides abscessus; assay: Antimicrobial activity against Mycobacterium abscessus isolate MC720 at day 7 by broth microdilution method; details: isolate MC720, 168 h
Method in brief: (§3)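 Clinical M. abscessus isolates were preincubated for 3 days, either in medium alone or in clarithromycin or erythromycin at 0.01 to 1 μg/ml, allowing at least two generations of growth judged by turbidity. The clarithromycin MIC was then determined by CLSI-conforming broth microdilution, with plates read on day 3 and on extended incubation (days 5 to 14).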

[9] = test system: Mycobacteroides abscessus; assay: Antimicrobial activity against Mycobacterium abscessus isolate MC724 at day 9 by broth microdilution method; details: isolate MC724, 216 h; method in brief: as §2
[10] = test system: Mycobacteroides abscessus; assay: Antimicrobial activity against Mycobacterium abscessus isolate MC724 at day 14 by broth microdilution method; details: isolate MC724, 336 h
Method in brief: (§4)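 Clarithromycin MIC by broth microdilution following CLSI guidelines. Before testing, organisms were preincubated for 3 days in medium alone or in clarithromycin or erythromycin (0.01–1 μg/ml), long enough for at least two generations judged by turbidity increase. MICs were read on day 3 and again on extended incubation out to day 14.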

[11] = test system: Mycobacteroides abscessus; assay: Antimicrobial activity against Mycobacterium abscessus isolate MAB30 at day 5 by broth microdilution method; details: isolate MAB30, 120 h; method in brief: as §1
[12] = test system: Mycobacteroides abscessus; assay: Antimicrobial activity against Mycobacterium abscessus isolate MAB30 at day 7 by broth microdilution method; details: isolate MAB30, 168 h; method in brief: as §1
[13] = test system: Mycobacteroides abscessus; assay: Antimicrobial activity against Mycobacterium abscessus isolate MC1028 at day 9 by broth microdilution method; details: isolate MC1028, 216 h; method in brief: as §1
[14] = test system: Mycobacteroides abscessus; assay: Antimicrobial activity against Mycobacterium abscessus isolate MAB30 at day 14 by broth microdilution method; details: isolate MAB30, 336 h; method in brief: as §1
[15] = test system: Mycobacteroides abscessus; assay: Antimicrobial activity against Mycobacterium abscessus isolate MC1028 at day 7 preincubated with 0.1 ug/ml erythromycin for 3 days by broth microdilution method; method in brief: as §1
[16] = test system: Mycobacteroides abscessus; assay: Antimicrobial activity against Mycobacterium abscessus isolate MC1028 at day 9 preincubated with 0.1 ug/ml erythromycin for 3 days by broth microdilution method; method in brief: as §1
[17] = test system: Mycobacteroides abscessus; assay: Antimicrobial activity against Mycobacterium abscessus isolate MC1082 at day 9 preincubated with 0.1 ug/ml erythromycin for 3 days by broth microdilution method; method in brief: as §1
[18] = test system: Mycobacteroides abscessus; assay: Antimicrobial activity against Mycobacterium abscessus isolate MC879 at day 7 preincubated with 0.1 ug/ml erythromycin for 3 days by broth microdilution method
Method in brief: (§5)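 To test inducible resistance, cultures were preincubated for 3 days in clarithromycin or erythromycin, within 0.01–1 μg/ml. The period was set so cultures passed at least two generations, judged by turbidity increase. Clarithromycin MIC was then determined by CLSI-conforming broth microdilution and read on the stated day, from day 3 up to 14.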

[19] = test system: Mycobacteroides abscessus; assay: Antimicrobial activity against Mycobacterium abscessus isolate MC723 at day 7 preincubated with 0.1 ug/ml erythromycin for 3 days by broth microdilution method; method in brief: as §4
[20] = test system: Mycobacteroides abscessus; assay: Antimicrobial activity against Mycobacterium abscessus isolate MC719 at day 9 preincubated with 0.1 ug/ml erythromycin for 3 days by broth microdilution method; method in brief: as §4
[21] = test system: Mycobacteroides abscessus; assay: Antimicrobial activity against Mycobacterium abscessus isolate MC1082 at day 14 preincubated with 0.1 ug/ml erythromycin for 3 days by broth microdilution method; method in brief: as §1
[22] = test system: Mycobacteroides abscessus; assay: Antimicrobial activity against Mycobacterium abscessus isolate MC1028 at day 3 preincubated with 0.1 ug/ml for 3 days by broth microdilution method; method in brief: as §1
[23] = test system: Mycobacteroides abscessus; assay: Antimicrobial activity against Mycobacterium abscessus isolate MC1028 at day 5 preincubated with 0.1 ug/ml for 3 days by broth microdilution method; method in brief: as §1
[24] = test system: Mycobacteroides abscessus; assay: Antimicrobial activity against Mycobacterium abscessus isolate MC1028 at day 9 preincubated with 0.1 ug/ml for 3 days by broth microdilution method; method in brief: as §1
[25] = test system: Mycobacteroides abscessus; assay: Antimicrobial activity against Mycobacterium abscessus isolate MAB30 at day 14 preincubated with 0.1 ug/ml for 3 days by broth microdilution method; method in brief: as §1
[26] = test system: Mycobacteroides abscessus; assay: Antimicrobial activity against Mycobacterium abscessus isolate MC1082 at day 14 preincubated with 0.1 ug/ml for 3 days by broth microdilution method; method in brief: as §1
[27] = test system: Mycobacteroides abscessus; assay: Antimicrobial activity against Mycobacterium abscessus isolate MC1448 at day 9 by broth microdilution method; details: isolate MC1448, 216 h; method in brief: as §4
[28] = test system: Mycobacteroides abscessus; assay: Antimicrobial activity against Mycobacterium abscessus isolate MC1448 at day 14 by broth microdilution method; details: isolate MC1448, 336 h; method in brief: as §1
[29] = test system: Mycobacteroides abscessus; assay: Antimicrobial activity against Mycobacterium abscessus isolate MC1448 at day 3 preincubated with 0.1 ug/ml erythromycin for 3 days by broth microdilution method; method in brief: as §4
[30] = test system: Mycobacteroides abscessus; assay: Antimicrobial activity against Mycobacterium abscessus isolate MC723 at day 14 preincubated with 0.1 ug/ml erythromycin for 3 days by broth microdilution method; method in brief: as §4
[31] = test system: Mycobacteroides abscessus; assay: Antimicrobial activity against Mycobacterium abscessus isolate MC958 at day 7 preincubated with 0.1 ug/ml for 3 days by broth microdilution method
[32] = test system: Mycobacteroides abscessus; assay: Antimicrobial activity against Mycobacterium abscessus isolate MC720 at day 7 preincubated with 0.1 ug/ml for 3 days by broth microdilution method; method in brief: as §4
[33] = test system: Mycobacteroides abscessus; assay: Antimicrobial activity against Mycobacterium abscessus isolate MC723 at day 9 preincubated with 0.1 ug/ml for 3 days by broth microdilution method; method in brief: as §4
[34] = test system: Mycobacteroides abscessus; assay: Antimicrobial activity against Mycobacterium abscessus isolate MC958 at day 14 preincubated with 0.1 ug/ml for 3 days by broth microdilution method; method in brief: as §5
[35] = test system: Mycobacteroides abscessus; assay: Antimicrobial activity against Mycobacterium abscessus isolate MC719 at day 5 preincubated with 0.1 ug/ml erythromycin for 3 days by broth microdilution method; method in brief: as §3

Q: For CC[C@H]1OC(=O)[C@H](C)[C@@H](O[C@H]2C[C@@](C)(OC)[C@@H](O)[C@H](C)O2)[C@H](C)[C@@H](O[C@@H]2O[C@H](C)C[C@H](N(C)C)[C@H]2O)[C@](C)(OC)C[C@@H](C)C(=O)[C@H](C)[C@@H](O)[C@]1(C)O [CLARITHROMYCIN], which MIC [1] is on record?
A: Its MIC is > 32 µg/mL.

Q: What about the MIC [2] of the same compound?
A: The MIC was > 32 µg/mL.

Q: And the MIC [3]?
A: The MIC was 32 µg/mL (≈ 42.8 µM).

Q: And the MIC [4]?
A: Its MIC is 2 µg/mL (≈ 2.67 µM).

Q: And the MIC [5]?
A: Its MIC is 16 µg/mL.

Q: And the MIC [6]?
A: The MIC was ≤ 0.5 µg/mL.

Q: What about the MIC [7] of the same compound?
A: The MIC was 8 µg/mL (≈ 10.7 µM).

Q: And the MIC [8]?
A: The MIC was 8 µg/mL (≈ 10.7 µM).

Q: What about the MIC [9] of the same compound?
A: Its MIC is > 32 µg/mL.

Q: And the MIC [10]?
A: The MIC was > 32 µg/mL.

Q: What about the MIC [11] of the same compound?
A: Its MIC is ≤ 0.5 µg/mL.

Q: What about the MIC [12] of the same compound?
A: Its MIC is ≤ 0.5 µg/mL.

Q: And the MIC [13]?
A: Its MIC is ≤ 0.5 µg/mL.

Q: And the MIC [14]?
A: The MIC was ≤ 0.5 µg/mL.

Q: And the MIC [15]?
A: Its MIC is ≤ 0.5 µg/mL.

Q: And the MIC [16]?
A: The MIC was ≤ 0.5 µg/mL.

Q: What about the MIC [17] of the same compound?
A: The MIC was ≤ 0.5 µg/mL.

Q: What about the MIC [18] of the same compound?
A: The MIC was > 32 µg/mL.

Q: What about the MIC [19] of the same compound?
A: Its MIC is > 32 µg/mL.

Q: What about the MIC [20] of the same compound?
A: The MIC was > 32 µg/mL.

Q: And the MIC [21]?
A: Its MIC is ≤ 0.5 µg/mL.

Q: What about the MIC [22] of the same compound?
A: Its MIC is ≤ 0.5 µg/mL.

Q: What about the MIC [23] of the same compound?
A: The MIC was ≤ 0.5 µg/mL.

Q: And the MIC [24]?
A: Its MIC is ≤ 0.5 µg/mL.

Q: And the MIC [25]?
A: Its MIC is ≤ 0.5 µg/mL.

Q: And the MIC [26]?
A: The MIC was ≤ 0.5 µg/mL.

Q: What about the MIC [27] of the same compound?
A: The MIC was > 32 µg/mL.

Q: What about the MIC [28] of the same compound?
A: Its MIC is > 32 µg/mL.

Q: And the MIC [29]?
A: Its MIC is > 32 µg/mL.

Q: What about the MIC [30] of the same compound?
A: The MIC was > 32 µg/mL.

Q: And the MIC [31]?
A: Its MIC is > 32 µg/mL.

Q: What about the MIC [32] of the same compound?
A: The MIC was > 32 µg/mL.

Q: And the MIC [33]?
A: The MIC was > 32 µg/mL.

Q: What about the MIC [34] of the same compound?
A: Its MIC is > 32 µg/mL.

Q: And the MIC [35]?
A: The MIC was 4 µg/mL.
